From PubChem
Only some compounds are listed: those with a hit (about 4.3% of all), similar ones and a draw of the others.
TAAR1 antag = antagonists of human TAAR1; AID 624466; Q96RJ0; CHO RD-HGA16 TAAR1, Fluo-8 calcium fluorescence, antagonist; actives 1.5% (n = 360,000); inhibition, % at 3 µM;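 active = inhibition above a per-plate cutoff, the mean inhibition of test compounds on that plate plus 3 SD, cut at about 49% in these data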
Target sequence (Q96RJ0 whole entry, looked up): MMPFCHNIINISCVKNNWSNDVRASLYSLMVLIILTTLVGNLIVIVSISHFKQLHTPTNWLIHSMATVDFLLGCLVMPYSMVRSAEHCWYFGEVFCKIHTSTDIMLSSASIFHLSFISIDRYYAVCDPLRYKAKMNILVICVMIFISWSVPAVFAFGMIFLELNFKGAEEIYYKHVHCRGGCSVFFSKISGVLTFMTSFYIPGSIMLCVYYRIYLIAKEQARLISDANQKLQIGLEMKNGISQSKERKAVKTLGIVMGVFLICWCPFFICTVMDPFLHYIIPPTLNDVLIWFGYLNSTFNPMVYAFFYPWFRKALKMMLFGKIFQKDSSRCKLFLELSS
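Test system: CHO RD-HGA16 cells bearing hTAAR1 | Reagent: β-PEA, EC80 | Compound dosing: 3 µM, single point | Schedule: Dye loading 75 min at 37 °C, then 30 min room temperature | Signal: Calcium fluorescence with Fluo-8 | Evaluation: Percent inhibition of PEA-evoked calcium signal, max/basal emission ratio | Control set: DMSO-only wells and EC80 β-PEA-stimulated wells | Repeats: Singlicate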
MC4R ag barr = human MC4R agonism via beta-arrestin | P32245 | actives 0.98% (n = 360,000) | U2OS MC4R beta-arrestin complementation, luminescence; percent of melanotan II response, DMSO zero | activation, % at 8.9 µM | AID 540308;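 active = activation above a per-plate cutoff, the mean activation of sample wells on that plate plus 3 SD, cut at about 8% in these data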
Target sequence (P32245 whole entry, looked up): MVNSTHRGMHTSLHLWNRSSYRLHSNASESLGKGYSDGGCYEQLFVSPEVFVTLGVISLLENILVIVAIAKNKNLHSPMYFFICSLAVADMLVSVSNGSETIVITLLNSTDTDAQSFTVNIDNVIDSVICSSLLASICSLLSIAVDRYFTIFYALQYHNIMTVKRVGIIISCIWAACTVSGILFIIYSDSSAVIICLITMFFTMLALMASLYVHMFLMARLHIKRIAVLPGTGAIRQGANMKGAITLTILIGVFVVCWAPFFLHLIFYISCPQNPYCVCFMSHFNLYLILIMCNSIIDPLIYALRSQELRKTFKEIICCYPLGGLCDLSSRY
MC4R antagonist = human MC4R antagonism in cAMP assay. AID 540295. actives 0.48% (n = 360,000). MC4R-expressing cells, MTII-stimulated cAMP, LANCE TR-FRET. P32245. inhibition, % at 6.5 µM;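 active = inhibition above its plate's cutoff, the mean of tested wells on that plate plus 3 SD, cut at about 29% in these data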
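System: U2OS-MC4R stable cell line; Technique: Eu-cAMP/anti-cAMP TR-FRET, emission 671 nm; Repeats: single well per compound; Also added: Melanotan II; Dosing: one concentration, 6.5 µM nominal; Schedule: 30-min compound, 1-h challenge, 1-h detection, room temperature.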
m5-HT2A agonist = agonists of mouse serotonin 5-HT2A receptor (HTR2A); P35363; CHO-K1 mHTR2A beta-arrestin complementation, luminescence; percent of 30 µM serotonin response; activation, % at 7.6 µM; actives 0.66% (n = 360,000); AID 624169;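 active = activation above a run cutoff, the mean activation of all tested compounds plus 3 SD, cut at about 14% in these data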
Beta2AR agonist = human beta-2 adrenergic receptor agonism by FAP; P07550; Am2.2-beta2AR cells, FAP receptor internalization, flow cytometry; response, % (no concentration beside the values); actives 0.43% (n = 340,000);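 active = response above a set limit, near 3 SD of response in nonfluorescent compounds, cut at about 42% in these data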
TAAR1 agonist = agonists of human TAAR1 | Q96RJ0 | CHO RD-HGA16 TAAR1, Fluo-8 calcium fluorescence; vehicle wells 0%, saturating PEA agonist 100% | activation, % at 3 µM | actives 0.99% (n = 360,000) | AID 624467;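 active = activation above the mean activation of all test compounds in the run plus 3 SD, cut at about 38% in these data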
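Assay system: CHO-derived RD-HGA16 cells with stable Gα16 and human TAAR1; timing: 17-24 h seeding, 75 min 37 °C dye, 30 min RT; read-out: % activation from peak over basal fluorescence ratio, DMSO-to-PEA scaled; measured by: kinetic Fluo-8 calcium fluorescence; benchmarks: low control DMSO, high control PEA (EC100); doses: 3 µM single concentration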
Hits are given with their value; n = inactive; x = no result shown.

SMILES	TAAR1 antag	MC4R ag barr	MC4R antagonist	m5-HT2A agonist	Beta2AR agonist	TAAR1 agonist
Fc1ccccc1-c1cc2ccccc2cn1	n	n	n	n	n	n
CCNc1nc(-c2sc(NC(=O)C(C)(C)C)nc2C)c(-n2cc(-c3ccccc3)nn2)s1	74.9	x	x	n	x	n
COCCCNC(=O)c1cccn2c(=O)c3cc4ccccc4cc3nc12	n	9.1	n	n	n	n
N#Cc1ccc(-c2ccc(F)cc2)nc1Oc1ccc(F)cc1	n	9.3	n	n	n	n
CC(C)NS(=O)(=O)c1ccc(CCC(=O)Nc2cc(Cl)ccc2Oc2ccccc2)cc1	x	n	n	n	n	x
Cc1csc2c(N3CCC(C(=O)O)CC3)ncnc12	n	n	n	n	n	n
COc1ccc(CCNc2ccc(N3C(=O)CC(C)C3=O)cc2[N+](=O)[O-])cc1OC (configuration not stated)	49.7	n	n	n	n	n
Cc1ccc2nc(Cl)c3nnnn3c2c1	x	n	n	n	87	x
CN1OC[C@@H]2CN(CC3CCCCC3)[C@H](c3ccc(-c4ccc(C#N)cc4)cc3)C[C@@H]21	n	x	x	x	x	n
CCOC(=O)c1c(NC(=O)COC(=O)c2nc(Cl)ccc2Cl)sc(C(=O)N(C)C)c1C	51	n	n	n	n	n
CCOC1=C2[C@@H](CN(S(=O)(=O)c3ccc(C)cc3)[C@H]2c2cccc3ccccc23)[C@H]2C(=O)N(c3ccccc3)C(=O)[C@H]2C1	n	x	x	n	x	n
COc1ccc(CCNC(=O)c2nonc2N)cc1	n	n	n	n	n	n
CCN(CC(=O)Nc1ccc(OC)cc1)C(=O)c1cc(-c2cccs2)nn1-c1ccccc1	62	n	n	n	n	n
COc1ccc(C(=O)N2N=C(c3cccs3)CC2c2ccccc2O)cc1 (configuration not stated)	n	12	n	n	n	n
CN1C/C(=C/c2cccnc2)C(=O)/C(=C/c2cccnc2)C1	n	n	n	n	43	n
CC1CN(C(=O)c2ccc(-c3cccc(C(F)(F)F)c3)o2)CC(C)O1 (configuration not stated)	n	n	n	n	n	n
COC(=O)c1sc(-c2ccc(C(C)(C)C)cc2)cc1NC(=O)CSCC(=O)O	49	n	n	n	n	n
Cn1c(C=O)c(-c2ccc3cc[nH]c3c2)c2ccccc21	n	n	n	n	n	n
COc1cc2c(cc1NC(=O)C(C)Sc1ccc(NC(C)=O)cc1)oc1ccccc12 (configuration not stated)	50	n	n	n	n	n
CCOC(=O)c1cc(-c2cccnc2)nn1-c1ccccc1C	n	n	n	n	n	n
COc1cc(/C=C2/C(=N)N3C=CSC3=NC2=O)ccc1OCCCOc1cc(C)ccc1C	n	31	n	n	63	n
N=c1n(Cc2ccccc2)c2ccccc2n1CC(O)COc1ccc(Cl)cc1Cl (configuration not stated)	n	n	n	n	n	46.8
Cc1ccc(-n2nc3c(N4CCC(C(=O)NCCc5ccccc5C)CC4)nnc(C)c3c2C)cc1	x	16.4	n	n	n	x
CC(=O)C1=C(C)N(Cc2ccc(Br)cc2)C(=S)NC1c1cccc(F)c1 (configuration not stated)	n	x	x	x	x	n
Cc1noc(NS(=O)(=O)c2ccc(N/C=C\C(=O)c3ccncc3)cc2)c1C	n	n	n	n	n	n
SMILES	TAAR1 antag	MC4R ag barr	MC4R antagonist	m5-HT2A agonist	Beta2AR agonist	TAAR1 agonist
Nc1cccnc1Oc1ccc(F)cc1	n	n	n	n	n	n
CCNC(=S)NNC(=O)c1cc(-c2ccccc2C)nc2ccccc12	x	n	n	n	n	x
CN(C)C(CNC(=O)c1ccc(NS(=O)(=O)c2ccc3[nH]c(=O)[nH]c3c2)cc1)c1ccccc1 (configuration not stated)	n	n	n	n	n	n
CC(C)(C)OC(=O)C[C@@H]1C/C=C\C[C@@H](CC(=O)N(CCO)Cc2ccccc2)C(=O)NC[C@H](c2ccccc2)OC1=O	62.9	n	n	n	n	n
O=C(NCc1ccccc1)C(c1ccco1)N(C(=O)c1ccccn1)c1ccccc1 (configuration not stated)	n	n	n	n	n	n
COc1ccccc1N(C)S(=O)(=O)c1ccc(Cl)c(C(=O)Nc2ccccc2N2CCOCC2)c1	n	n	n	n	n	n
COc1ccc2[nH]c(C(=O)O)c(CCNC(=O)/C=C/c3ccc(O)c(OC)c3)c2c1	n	n	n	n	n	n
Cc1cccc(CN2C(=O)/C(=C\c3ccc(C(=O)NCCN4CCOCC4)cc3)Sc3ccccc32)c1	x	n	n	n	46	x
Cn1c(N)c(C(=O)COC(=O)C2(c3ccc(F)cc3)CCCC2)c(=O)n(C)c1=O	65	n	n	n	n	n
O=C(NCCNC(=O)c1ccc(-c2cc(Cl)ccc2Cl)o1)c1cnccn1	n	n	n	n	x	43
O=c1[nH]c2ccc(Cl)cc2c(-c2ccccc2)c1N1CCOCC1	n	n	n	n	n	n
Cc1ccc(C(=O)OCC(=O)NC(=O)NCc2ccccc2)cc1C	50.1	n	n	n	n	n
O=C(/C=C/Nc1ccc(Nc2ccccc2)cc1)c1cccs1	n	n	n	n	50	n
CCN(Cc1ccccc1)C(=O)c1cc(-c2ccc(OC)c(OC)c2)nc2ccccc12	67	n	n	n	n	n
Cc1ccc2cc(CCNS(=O)(=O)c3ccc(F)cc3)c(=O)[nH]c2c1C	n	n	n	n	43	n
CCS(=O)(=O)N1Cc2ccccc2CC1C(=O)Nc1ccc(OC)c(OC)c1 (configuration not stated)	n	n	n	n	n	n
CCN(CC)C(=O)c1cccc(-c2csc(C(O)c3cccc(Cl)c3)n2)c1 (configuration not stated)	57	n	n	n	x	n
CC(C)(C)c1ccc(NC(=O)COc2ccc(-n3ccnc3)cc2)cc1	57	n	n	n	n	n
O=C(N[C@@H]1C/C=C\C[C@H](CC(=O)N(CCO)Cc2ccccc2)C(=O)NC[C@@H](c2ccccc2)OC1=O)OCC1c2ccccc2-c2ccccc21	n	n	n	n	n	n
NS(=O)(=O)c1ccc(CCNC(=O)COC(=O)/C=C/c2ccccc2Cl)cc1	n	n	n	n	n	42
CC1(C)C(=O)C=CC(=O)C(C)(C)C(=O)C=CC(=O)C(C)(C)C2=CC=C(O2)C(C)(C)C(=O)C=CC1=O	n	n	n	n	62	n
CCSC1=C(C#N)C(c2ccc3c(c2)OCO3)C2=C(CCCC2=O)N1 (configuration not stated)	n	n	n	n	n	n
COc1cccc(CNC(=O)COc2cc3c(c4oc(=O)cc(C)c24)CCC(C)(C)O3)c1	58	n	n	n	n	n
COc1ccccc1NC(=O)c1ccccc1-c1nc(-c2ccccc2OC)no1	51.3	n	n	n	n	n
N#C/C(=C/c1ccc(O)c(O)c1)C(=O)NCc1ccc(Cl)cc1	n	n	n	n	n	47.9
